The source made the active and inactive calls. The rule behind the calls is not given here.
Columns and labels:
[1] = target: T1, Polyunsaturated fatty acid lipoxygenase ALOX12 (Homo sapiens) (UniProt P18054); assay: Inhibition of 12-lipoxygenase in A23187-stimulated human PMNL assessed as reduction of 12(S)-H(P)ETE formation up to 10 uM preincubated 15 mins by RP-HPLC analysis in presence of exogenous arachidonic acid
T1 sequence (whole entry): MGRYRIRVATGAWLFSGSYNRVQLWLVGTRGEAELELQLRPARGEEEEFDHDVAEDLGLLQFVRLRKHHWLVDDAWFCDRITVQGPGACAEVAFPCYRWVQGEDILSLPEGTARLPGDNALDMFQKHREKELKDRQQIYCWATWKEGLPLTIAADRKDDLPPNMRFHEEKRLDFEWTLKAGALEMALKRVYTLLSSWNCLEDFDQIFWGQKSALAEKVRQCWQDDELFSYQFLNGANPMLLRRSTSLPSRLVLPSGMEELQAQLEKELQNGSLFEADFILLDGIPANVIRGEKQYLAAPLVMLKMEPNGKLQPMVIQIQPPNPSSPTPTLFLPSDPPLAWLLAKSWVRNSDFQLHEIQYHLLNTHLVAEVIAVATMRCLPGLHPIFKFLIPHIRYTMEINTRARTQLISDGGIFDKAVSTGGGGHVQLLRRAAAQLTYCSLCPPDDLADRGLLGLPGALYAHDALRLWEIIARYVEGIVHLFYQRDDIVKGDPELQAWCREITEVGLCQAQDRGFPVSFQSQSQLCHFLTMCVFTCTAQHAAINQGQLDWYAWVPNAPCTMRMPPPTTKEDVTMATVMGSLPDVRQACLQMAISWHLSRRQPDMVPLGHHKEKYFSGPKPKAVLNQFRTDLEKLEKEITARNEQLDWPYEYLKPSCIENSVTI
In short: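 Freshly isolated human PMNL (5 × 10⁶/ml PGC buffer: PBS pH 7.4, 1 mg/ml glucose, 1 mM CaCl₂) preincubated with compound 15 min at 37 °C. Stimulated with 2.5 µM A23187 plus exogenous AA for 10 min at 37 °C. Stopped with methanol, PGB₁ added as internal standard, lipoxygenase products analysed by HPLC. Mean of n = 3–5.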

A549 = assay: Cytotoxicity against human A549 cells assessed as cell viability at 10 uM after 16 hrs by MTT assay; format: cell-based; conditions: a549, 5 h, in the assay text read “5 hrs” for “16 hrs”
In short: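 A549 cells plated at 4 × 10⁴ cells per well, incubated 16 h at 37 °C, 5% CO₂, then exposed to 10 µM compound or DMSO (≤0.3% final) for 5 h. MTT added for 4 h, formazan solubilized with SDS in 20 mM HCl, absorbance at 595 nm read relative to vehicle-treated cells.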

With `CCCCC(Sc1ccc(OCCCOc2ccc(-c3ccccc3)cc2)cc1)C(=O)O` (configuration not stated) the inhibition [1] was “inactive” and the Activity (A549) was “Non-toxic”.

From ChEMBL document CHEMBL1777776, “Identification of 2-mercaptohexanoic acids as dual inhibitors of 5-lipoxygenase and microsomal prostaglandin E₂ synthase-1” (Bioorg Med Chem, 2011)
